Source: PubChem BioAssay
CAL PDZ FP-1 = inhibitors of human CAL PDZ peptide binding. Q9HD26. purified CAL PDZ, TMR-peptide fluorescence polarization, 1 h. inhibition, % at 20 µM. actives 0.02% (n = 330,000). AID 504414;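 active = highest replicate inhibition of at least 40%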;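 note: plate controls were DMSO neutral control wells for no effect and unlabeled competitor peptide control wells for full effect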
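Material – purified CerCALP PDZ construct · Detection – FP readout, S and P plane fluorescence · Measure – percent inhibition from loss of millipolarization · Controls – unlabelled peptide for full inhibition, DMSO wells as neutral · Probe or stimulus – TMR-labelled reporter peptide T*-PRC34 bound in PDZ groove · Times – 1 h at RT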
miR122 inh = blocks miR-122 activity in Huh7 sensor cells; actives 0.3% (n = 340,000); AID 602342; Huh7 miR-122 Renilla luciferase sensor, 48 h; neutral wells = 0, positive control = 100; activation (reporter increase), % at 12.5 µM;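 active = mean replicate activation score at least 90 and every replicate individually at or above 90; inconclusive = only one of the two criteria met; inactive = neither criterion met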;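 note: higher luciferase means less miR-122 activity so hits act as miR-122 inhibitors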
PGC1a acetyl inh = PGC1a acetylation modulation, inhibitor mode; U2OS PGC1a acetylation, AlphaScreen anti-acetyl-lysine; with virally co-expressed GCN5 acetyltransferase; inhibition, % at 15.6 µM; actives 0.17% (n = 350,000); AID 651687;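 active = every replicate shows inhibition of at least 40%; inconclusive = mean inhibition at least 40% but some replicate below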;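 note: 0% = neutral control wells and 100% = positive control wells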
ARNT TACC3 PPI = disrupts binding between human ARNT and TACC3 | Q9Y6A5 | AlphaScreen His-ARNT PAS-B/GST-TACC3 binding, luminescence; TACC3 fragment carries E629A point mutation | inhibition, % at 9.99 µM | actives 0.66% (n = 390,000);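 active = mean inhibition of replicates at least 50% and at least half of replicates each reaching 50%; inconclusive = half or more replicates reach 50% but mean below 50%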;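 note: 0% = complete ARNT plus TACC3 wells and 100% = ARNT alone without TACC3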
CAL PDZ FP-2 = CAL PDZ (human) peptide binding inhibition | purified CAL PDZ, TMR-peptide fluorescence polarization, 1 h | inhibition, % at 24.9 µM | Q9HD26 | actives 0.92% (n = 300,000);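 active = mean inhibition of at least 30% with at least half of replicates also reaching 30%; inconclusive = no clear call, values can overlap the other calls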;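 note: 0% = DMSO neutral control and 100% = excess unlabeled competitor peptide PRC23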
F508del corr = CFTR F508del correction in bronchial cells; actives 0.36% (n = 350,000); AID 720511; activity (quench increase), % at 7.58 µM; CFBE cells, YFP halide quenching; stimulated with forskolin plus potentiator P3; % fluorescence drop versus neutral controls;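 active = mean added fluorescence quench of at least 8% versus neutral control, with both replicates also reaching 8%; inconclusive = only one of the mean or replicate conditions met; inactive = mean below 8% and not both replicates reaching 8%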;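 note: cells transiently co-express mutant CFTR-F508del with the halide-sensitive YFP; corrector assay measuring rescue of mutant channel to the surface after 24 h compound exposure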
* hit, by the source's call; ? = inconclusive; · = no result shown; [ ] = remark or other dose. Most compounds without a hit are left out; they make up all but 1.7% or so of the library.

SMILES	CAL PDZ FP-1	miR122 inh	PGC1a acetyl inh	ARNT TACC3 PPI	CAL PDZ FP-2	F508del corr
Nc1nc(N)c2sc3nc4c(cc3c2n1)CCC4	-1	-10	14	76*	-3	·
O=C(NC[C@H]1CC[C@@H]2[C@@H](CN2Cc2cccc(Cl)c2)O1)C1CC1	·	·	-6	·	·	1
CC(=O)OC1COC(n2c(O)c(N=NC(N)=S)c3ccccc32)C(OC(C)=O)C1OC(C)=O (stereo unspecified)	-1	-11	-5	-6	38*	1
CCCNC(=O)Nc1ccc2c(c1)C(=O)N(C)C[C@H](OC)[C@@H](C)CN(Cc1cccnc1)[C@@H](C)CO2	·	·	12	-2	·	1
C[C@@H]1CCCCO[C@H](CN(C)C(=O)Nc2ccc(F)cc2)[C@H](C)CN([C@@H](C)CO)C(=O)c2cc(NS(C)(=O)=O)ccc2O1	·	1[16.7 µM]	3	-5	·	4
CO[C@H]1CN(C)C(=O)c2cc(NC(=O)c3cc(C)on3)ccc2OC[C@H](C)N(CC2CC2)C[C@H]1C	·	·	6	-3	·	-1
CCOc1ccc(NC(=O)CSc2nnc(CCNC(=O)c3ccc(OC)cc3)n2CC)cc1	·	-1	-5	2	-1	·
Cc1ccc(N(CC(=O)NC2CCCCC2)C(=O)Cn2nnc(-c3ccc(C)o3)n2)cc1	17	1	2	-3	-9	3
COc1ccc(NC2CCCN(C(=O)CCc3ccccc3F)C2)cc1 (stereo unspecified)	0	3	8	2	78*	1
O=C(Nc1nnc(C2=COCCO2)o1)c1ccc(Br)cc1	-4	-6	·	41	0	4
O=C(C[C@H]1CC[C@H]2[C@@H](COC[C@@H](O)CN2S(=O)(=O)c2ccccc2)O1)Nc1ccccc1	·	-1[16.7 µM]	-3	2	·	2
CC(C)CN(C(=O)CSc1nn(-c2ccc(Cl)cc2)c(=S)s1)C1CCS(=O)(=O)C1 (stereo unspecified)	0	·	-1	36*	-1	·
COc1ccc(S(=O)(=O)N[C@H]2C=C[C@@H](CC(=O)NCCc3ccncc3)O[C@@H]2CO)cc1	·	·	0	·	·	-1
C/C(=N\NC(=O)C1CCCN(S(=O)(=O)c2ccccc2)C1)c1ccncc1 (stereo unspecified)	0	3	18	-7	-4	·
COc1cccc(NC(=O)C2CCN(S(=O)(=O)c3ccccc3)CC2)c1	1	-4	-5	47*	3	1
COc1cc(/C=N/Nc2nc(C)cc(C)n2)cc(OC)c1OC	14	4	-9	-3	75*	-4
CC(C)(C)NS(=O)(=O)c1ccc(OCC(=O)Nc2ccc3c(c2)OCCO3)cc1	-1	112*	-6	21	-5	·
O=C(COC(=O)Cc1c(F)cccc1Cl)NNC(=O)c1ccccc1	0	-5	11	2	1	0
C[C@@H]1CCCCO[C@H](CN(C)S(=O)(=O)c2cccs2)[C@H](C)CN([C@H](C)CO)C(=O)c2cc(NC(=O)Cc3ccccc3)ccc2O1	·	-6[16.7 µM]	-5	5	·	-2
Cc1cccc2c(N=Nc3ccc(S(=O)(=O)Nc4ccc(Cl)cc4)cc3[N+](=O)[O-])c(O)[nH]c12	1	53	3	4	-8	9.7*
Cc1ccc(S(=O)(=O)N[C@H]2C=C[C@H](CC(=O)NC3CCCCC3)O[C@H]2CO)cc1	·	·	-11	-10	·	4
COc1cc(NS(=O)(=O)c2ccc3c(c2)NC(=O)CO3)cc(OC)c1	-1	71	1	6	-3	0
COc1ccc(CN(C)C[C@@H]2Oc3ccc(NS(=O)(=O)c4cccs4)cc3CC(=O)N([C@@H](C)CO)C[C@H]2C)cc1	·	·	-5	·	·	-3
Cc1ccc2c(c1)c1nnc(SCC(=O)N3CCCc4ccccc43)nc1n2CC(=O)O	0	·	·	67*	-2	-1
CC(=O)Nc1ccc2nc(CN3CCC(CO)(CCc4ccccc4)CC3)ccc2c1	-1	162*	14	0	-3	4
SMILES	CAL PDZ FP-1	miR122 inh	PGC1a acetyl inh	ARNT TACC3 PPI	CAL PDZ FP-2	F508del corr
Cc1ccc(S(=O)(=O)N(C)c2ccc(OC(C)C(=O)N3CCCC3)cc2)cc1C (stereo unspecified)	0	·	-61	5	6	-2
CCOC(=O)CN(C(=O)CSc1nnc(-c2cccc(OC)c2)o1)c1ccc(F)cc1	13	-16	-8	-4	32*	·
O=C(Nc1nc2c(Br)cc(Br)cc2c(=O)s1)C1CCC1	-1	·	·	-4	37*	-1
Cc1cc(/C([O-])=C(/C(=S)Nc2ccc(F)cc2)[n+]2ccccc2)c(C)n1-c1ccc(F)cc1	-1	-18	6	47*	·	·
CN(C(=O)COC(=O)c1ccc(F)c(S(=O)(=O)N2CCOCC2)c1)C1CCS(=O)(=O)C1 (stereo unspecified)	0	0	-2	-5	20	·
CC(C)Cc1nnc(NC(=O)c2cc3c(s2)CCC3)s1	-1	3	?	-2	45*	0
CN(C)CC(=O)Nc1ccc2c(c1)[C@H]1C[C@H](CC(=O)N3CCN(C)CC3)O[C@@H](CO)[C@H]1O2	·	-1[16.7 µM]	11	-2	·	0
CN=C(N)NCCC[C@H](N)C(=O)O	-1	-2	-33	-4	-2	-15
C[C@@H]1CN([C@@H](C)CO)C(=O)c2cc(C3=CCCC3)cnc2O[C@H]1CN(C)C(=O)c1ccc(F)cc1	·	-10[16.7 µM]	-13	2	·	-2
CCOc1cc(C(=O)OCc2ccc(OC)cc2)ccc1OCC(=O)N1CCOCC1	-2	·	·	19	3	-3
O=S(=O)(NCCc1ccccc1)c1cccc(S(=O)(=O)N2CCOCC2)c1	1	150*	1	-2	·	·
Cc1ccc(S(=O)(=O)N(C)C[C@@H]2Oc3cc(C#Cc4ccncc4)ccc3S(=O)(=O)N([C@@H](C)CO)C[C@@H]2C)cc1	·	-25[16.7 µM]	36	3	·	-2
Cc1c(NC(=O)NC2CCCCC2)cccc1[N+](=O)[O-]	0	157*	14	5	·	-6
O=C(O)CCC1(CCC(=O)O)CCCC(CCC(=O)O)(CCC(=O)O)C1=O	0	-10	0	-4	80*	1
Cc1cccc(C)c1NC(=S)NC(C)CCc1ccccc1 (stereo unspecified)	-1	100*	·	-1	·	3
Cc1ccc(-c2ccc3c(c2)O[C@H](CN(C)Cc2ccc(F)cc2)[C@@H](C)CN([C@H](C)CO)S3(=O)=O)cc1	·	98*[16.7 µM]	-2	-2	·	-1
Nc1ccc(Cc2nc3c(ccc4ccccc43)[nH]2)cc1	-2	·	-2	-3	-1	-1
Cc1ccnn1CC(=O)N/N=C/c1ccc([N+](=O)[O-])s1	-1	·	·	-6	87*	3
CO[C@@H]1CN(C)C(=O)c2cc(NC(=O)C3CCC3)ccc2OC[C@H](C)N(C(=O)NC(C)C)C[C@@H]1C	·	·	-3	-8	·	3
